Reference: ChEMBL document CHEMBL4393735, “Molecular modelling, synthesis, and biological evaluations of a 3,5-disubstituted isoxazole fatty acid analogue as a PPARα-selective agonist” (Bioorg Med Chem, 2019)
The source made the active and inactive calls.

Assays:
[1] = biological target: T1, Peroxisome proliferator-activated receptor alpha (Homo sapiens) (UniProt Q07869); experiment: Agonist activity at PPARalpha in human Huh7 cells assessed as PPARA mRNA expression at 50 uM measured after 18 hrs by qRT-PCR analysis; format: cell-based
T1 sequence (whole entry): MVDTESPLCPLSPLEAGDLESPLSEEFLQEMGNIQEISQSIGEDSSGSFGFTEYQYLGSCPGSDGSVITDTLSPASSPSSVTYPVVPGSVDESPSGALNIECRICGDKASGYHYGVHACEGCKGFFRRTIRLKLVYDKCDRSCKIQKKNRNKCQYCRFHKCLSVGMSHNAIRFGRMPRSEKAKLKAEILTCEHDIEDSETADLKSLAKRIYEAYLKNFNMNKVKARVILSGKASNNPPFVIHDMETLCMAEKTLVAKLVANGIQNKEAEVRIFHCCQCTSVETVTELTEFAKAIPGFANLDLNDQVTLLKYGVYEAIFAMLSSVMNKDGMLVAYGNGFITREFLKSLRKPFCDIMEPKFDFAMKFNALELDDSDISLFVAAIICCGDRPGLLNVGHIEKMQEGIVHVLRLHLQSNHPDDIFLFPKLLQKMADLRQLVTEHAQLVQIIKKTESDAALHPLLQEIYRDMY
Procedure, shortened: (§1)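 Treatment for 18 h at 50 μM (or 1 μM for the 1 μM agents), DMSO vehicle. Harvested for qPCR. mRNA normalized to TBP by the comparative threshold method, expressed relative to DMSO control. Two biological replicates run in duplicate, mean ± SEM. Primary hepatocytes came from male C57BL/6N mice aged 7–8 weeks, isolated by portal-vein perfusion and digestion, seeded on collagen I and used on day 2. HuH-7 cells were kept in DMEM with 10% FBS and ITS.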

[2] = biological target: T1, Peroxisome proliferator-activated receptor alpha (Homo sapiens); experiment: Agonist activity at PPARalpha in human Huh7 cells assessed as SCD1 mRNA expression at 50 uM measured after 18 hrs by qRT-PCR analysis; format: cell-based; procedure, shortened: as §1
[3] = biological target: T1, Peroxisome proliferator-activated receptor alpha (Homo sapiens); experiment: Agonist activity at PPARalpha in human Huh7 cells assessed as SREBF1 mRNA expression at 50 uM measured after 18 hrs by qRT-PCR analysis; format: cell-based; procedure, shortened: as §1
[4] = biological target: T2, Peroxisome proliferator-activated receptor alpha (Mus musculus) (UniProt P23204); experiment: Agonist activity at PPARalpha in C57BL/6N mouse primary hepatocytes assessed as PPARA mRNA expression at 50 uM measured after 18 hrs by qRT-PCR analysis; format: cell-based; procedure, shortened: as §1
T2 sequence (whole entry): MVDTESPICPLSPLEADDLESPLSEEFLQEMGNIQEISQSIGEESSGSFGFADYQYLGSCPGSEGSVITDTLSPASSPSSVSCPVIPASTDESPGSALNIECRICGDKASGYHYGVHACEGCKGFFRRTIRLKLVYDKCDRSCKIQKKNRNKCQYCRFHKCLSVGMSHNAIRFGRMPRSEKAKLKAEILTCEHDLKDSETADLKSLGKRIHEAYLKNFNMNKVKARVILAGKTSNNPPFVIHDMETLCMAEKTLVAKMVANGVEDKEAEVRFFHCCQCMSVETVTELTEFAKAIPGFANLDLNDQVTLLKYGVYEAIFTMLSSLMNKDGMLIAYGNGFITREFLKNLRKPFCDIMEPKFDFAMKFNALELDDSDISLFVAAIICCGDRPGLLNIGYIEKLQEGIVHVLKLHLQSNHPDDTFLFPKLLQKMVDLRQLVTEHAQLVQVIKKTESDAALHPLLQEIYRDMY

[5] = biological target: T2, Peroxisome proliferator-activated receptor alpha (Mus musculus); experiment: Agonist activity at PPARalpha in C57BL/6N mouse primary hepatocytes assessed as SCD1 mRNA expression at 50 uM measured after 18 hrs by qRT-PCR analysis; format: cell-based; procedure, shortened: as §1
[6] = biological target: T2, Peroxisome proliferator-activated receptor alpha (Mus musculus); experiment: Agonist activity at PPARalpha in C57BL/6N mouse primary hepatocytes assessed as SREBF1 mRNA expression at 50 uM measured after 18 hrs by qRT-PCR analysis; format: cell-based; procedure, shortened: as §1
[7] = test system: SGBS; experiment: Upregulation of PPARgamma gene expression in human preadipocyte derived from Simpson-Golabi-Behmel syndrome (SGBS) patient at 25 uM measured for 12 days by qRT-PCR analysis; format: functional, cell-based
Procedure, shortened: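 SGBS cells grown 4 days in biotin/D-pantothenate medium, then differentiated without FBS (apo-transferrin, insulin, T3, hydrocortisol, IBMX, dexamethasone) with 25 μM compound or 0.1 % DMSO added from day 0. After 4 days, switched to maintenance medium without IBMX/dexamethasone, renewed day 8. qPCR on days 0, 4, 8, 12, normalized to TBP (comparative threshold) and to day 0. Minimum three biological replicates in duplicate, mean ± SEM.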

[8] = test system: SGBS; experiment: Upregulation of CEBPA gene expression in human preadipocyte derived from Simpson-Golabi-Behmel syndrome (SGBS) patient at 25 uM measured for 12 days by qRT-PCR analysis; format: functional, cell-based
Procedure, shortened: (§2)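 SGBS cells were differentiated with serum-free induction medium containing 25 μM test agent, 2 μM rosiglitazone or 0.1% DMSO from day 0. IBMX and dexamethasone were removed on day 4 and medium was renewed on day 8. RNA was taken on days 0, 4, 8 and 12 for qPCR, normalized to TBP and to day 0. At least three biological replicates in duplicate, two-way ANOVA with Bonferroni.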

[9] = test system: SGBS; experiment: Upregulation of ACSL1 gene expression in human preadipocyte derived from Simpson-Golabi-Behmel syndrome (SGBS) patient at 25 uM measured for 12 days by qRT-PCR analysis; format: functional, cell-based; procedure, shortened: as §2
[10] = test system: SGBS; experiment: Upregulation of CD36 gene expression in human preadipocyte derived from Simpson-Golabi-Behmel syndrome (SGBS) patient at 25 uM measured for 12 days by qRT-PCR analysis; format: functional, cell-based; procedure, shortened: as §2
[11] = test system: SGBS; experiment: Upregulation of FABP4 gene expression in human preadipocyte derived from Simpson-Golabi-Behmel syndrome (SGBS) patient at 25 uM measured for 12 days by qRT-PCR analysis; format: functional, cell-based; procedure, shortened: as §2
[12] = test system: SGBS; experiment: Upregulation of PLIN1 gene expression in human preadipocyte derived from Simpson-Golabi-Behmel syndrome (SGBS) patient at 25 uM measured for 12 days by qRT-PCR analysis; format: functional, cell-based; procedure, shortened: as §2
[13] = test system: SGBS; experiment: Upregulation of ADIPOQ gene expression in human preadipocyte derived from Simpson-Golabi-Behmel syndrome (SGBS) patient at 25 uM measured for 12 days by qRT-PCR analysis; format: functional, cell-based; procedure, shortened: as §2
[14] = test system: SGBS; experiment: Upregulation of ANGPTL4 gene expression in human preadipocyte derived from Simpson-Golabi-Behmel syndrome (SGBS) patient at 25 uM measured for 12 days by qRT-PCR analysis; format: functional, cell-based; procedure, shortened: as §2
[15] = test system: SGBS; experiment: Induction of adipocyte differentiation in human preadipocyte derived from Simpson-Golabi-Behmel syndrome (SGBS) patient assessed as lipid accumulation at 25 uM measured for 12 days by Oil red O staining based microscopic analysis; format: functional, cell-based
Procedure, shortened: (§3)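 Differentiation of SGBS preadipocytes was started in serum-free medium with transferrin, insulin, T3, hydrocortisol, IBMX and dexamethasone, plus 25 μM test agent, 2 μM rosiglitazone or 0.1% DMSO. On day 4 medium was switched to lack IBMX and dexamethasone, and it was renewed on day 8. Cells were fixed with 4% PFA and stained with 0.3% Oil Red O on days 0, 4, 8 and 12, then photographed.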

[16] = biological target: T2, Peroxisome proliferator-activated receptor alpha (Mus musculus); experiment: Agonist activity at PPARalpha in C57BL/6N mouse primary hepatocytes assessed as activation of Scd1 mRNA expression at 1 uM measured after 18 hrs by qRT-PCR analysis; format: cell-based; procedure, shortened: as §1
[17] = biological target: T2, Peroxisome proliferator-activated receptor alpha (Mus musculus); experiment: Agonist activity at PPARalpha in C57BL/6N mouse primary hepatocytes assessed as activation of Cpt1a mRNA expression at 1 uM measured after 18 hrs by qRT-PCR analysis; format: cell-based; procedure, shortened: as §1
[18] = biological target: T1, Peroxisome proliferator-activated receptor alpha (Homo sapiens); experiment: Agonist activity at PPARalpha in human Huh7 cells assessed as SREBF1 mRNA expression at 1 uM measured after 18 hrs by qRT-PCR analysis; format: cell-based; procedure, shortened: as §1
[19] = biological target: T1, Peroxisome proliferator-activated receptor alpha (Homo sapiens); experiment: Agonist activity at PPARalpha in human Huh7 cells assessed as SCD1 mRNA expression at 1 uM measured after 18 hrs by qRT-PCR analysis; format: cell-based; procedure, shortened: as §1
[20] = biological target: T1, Peroxisome proliferator-activated receptor alpha (Homo sapiens); experiment: Agonist activity at PPARalpha in human Huh7 cells assessed as PPARA mRNA expression at 1 uM measured after 18 hrs by qRT-PCR analysis; format: cell-based; procedure, shortened: as §1
[21] = biological target: T1, Peroxisome proliferator-activated receptor alpha (Homo sapiens); experiment: Agonist activity at PPARalpha in human Huh7 cells assessed as activation of CPT1A mRNA expression at 1 uM measured after 18 hrs by qRT-PCR analysis; format: cell-based; procedure, shortened: as §1
[22] = biological target: T2, Peroxisome proliferator-activated receptor alpha (Mus musculus); experiment: Agonist activity at PPARalpha in C57BL/6N mouse primary hepatocytes assessed as activation of Srebf1 mRNA expression at 1 uM measured after 18 hrs by qRT-PCR analysis; format: cell-based; procedure, shortened: as §1
[23] = biological target: T2, Peroxisome proliferator-activated receptor alpha (Mus musculus); experiment: Agonist activity at PPARalpha in C57BL/6N mouse primary hepatocytes assessed as activation of Cpt1a mRNA expression at 50 uM measured after 18 hrs by qRT-PCR analysis; format: cell-based; procedure, shortened: as §1
[24] = biological target: T1, Peroxisome proliferator-activated receptor alpha (Homo sapiens); experiment: Agonist activity at PPARalpha in human Huh7 cells assessed as activation of CPT1A mRNA expression at 50 uM measured after 18 hrs by qRT-PCR analysis; format: cell-based; procedure, shortened: as §1
[25] = test system: SGBS; experiment: Induction of adipocyte differentiation in human preadipocyte derived from Simpson-Golabi-Behmel syndrome (SGBS) patient assessed as lipid accumulation at 2 uM measured for 12 days by Oil red O staining based microscopic analysis; format: functional, cell-based; procedure, shortened: as §3
[26] = biological target: T2, Peroxisome proliferator-activated receptor alpha (Mus musculus); experiment: Agonist activity at PPARalpha in C57BL/6N mouse primary hepatocytes assessed as activation of PPARalpha mRNA expression at 1 uM measured after 18 hrs by qRT-PCR analysis; format: cell-based; procedure, shortened: as §1
[27] = test system: SGBS; experiment: Upregulation of PPARgamma gene expression in human preadipocyte derived from Simpson-Golabi-Behmel syndrome (SGBS) patient at 2 uM measured for 12 days by qRT-PCR analysis; format: functional, cell-based; procedure, shortened: as §2
[28] = test system: SGBS; experiment: Upregulation of CEBPA gene expression in human preadipocyte derived from Simpson-Golabi-Behmel syndrome (SGBS) patient at 2 uM measured for 12 days by qRT-PCR analysis; format: functional, cell-based; procedure, shortened: as §2
[29] = test system: SGBS; experiment: Upregulation of ACSL1 gene expression in human preadipocyte derived from Simpson-Golabi-Behmel syndrome (SGBS) patient at 2 uM measured for 12 days by qRT-PCR analysis; format: functional, cell-based; procedure, shortened: as §2
[30] = test system: SGBS; experiment: Upregulation of CD36 gene expression in human preadipocyte derived from Simpson-Golabi-Behmel syndrome (SGBS) patient at 2 uM measured for 12 days by qRT-PCR analysis; format: functional, cell-based; procedure, shortened: as §2
[31] = test system: SGBS; experiment: Upregulation of FABP4 gene expression in human preadipocyte derived from Simpson-Golabi-Behmel syndrome (SGBS) patient at 2 uM measured for 12 days by qRT-PCR analysis; format: functional, cell-based; procedure, shortened: as §2
[32] = test system: SGBS; experiment: Upregulation of PLIN1 gene expression in human preadipocyte derived from Simpson-Golabi-Behmel syndrome (SGBS) patient at 2 uM measured for 12 days by qRT-PCR analysis; format: functional, cell-based; procedure, shortened: as §2
[33] = test system: SGBS; experiment: Upregulation of ADIPOQ gene expression in human preadipocyte derived from Simpson-Golabi-Behmel syndrome (SGBS) patient at 2 uM measured for 12 days by qRT-PCR analysis; format: functional, cell-based; procedure, shortened: as §2
[34] = test system: SGBS; experiment: Upregulation of ANGPTL4 gene expression in human preadipocyte derived from Simpson-Golabi-Behmel syndrome (SGBS) patient at 2 uM measured for 12 days by qRT-PCR analysis; format: functional, cell-based; procedure, shortened: as §2

Measured: Activity

CCCCCCCC(=O)/C=C/CCCCCC(=O)O
inactive: [1] | [2] | [3] | [5] | [6]
active: [4] | [7] | [8] | [9] | [10] | [11] | [12] | [13] | [14] | [15]

CC(C)(Sc1ccc(CCN(CCCCC2CCCCC2)C(=O)NC2CCCCC2)cc1)C(=O)O
inactive: [18] | [19] | [20]
active: [16] | [17] | [21] | [22]

Cc1cccc(Nc2cc(Cl)nc(SCC(=O)O)n2)c1C
active: [23] | [24] | [5] | [6] | [7] | [8] | [9] | [10] | [11] | [12] | [13] | [14] | [15]
inactive: [1] | [2] | [3]

CCCCC/C=C/C(=O)CCCCCCCC(=O)O
active: [4] | [7] | [8] | [9] | [10] | [11] | [12] | [13] | [14] | [15]
inactive: [1] | [2] | [3] | [5] | [6]

CN(CCOc1ccc(CC2SC(=O)NC2=O)cc1)c1ccccn1 (stereo not given)
inactive: [16] | [22]
active: [25] | [26] | [27] | [28] | [29] | [30] | [31] | [32] | [33] | [34]
